The values that follow come from publication PMC6774857 (Cell calcium, 2019).

In data set [1] the target is sea urchin NAADP receptor. As to conditions: sea urchin egg homogenates, cited from earlier work.
Data set [2] concerns sea urchin NAADP receptor. Nature of the data set: Ca2+ release from sea urchin egg homogenates. The format is biochemical, Strongylocentrotus purpuratus. The method in brief: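 Ca2+ release measured in Strongylocentrotus purpuratus egg homogenate after adding test compound.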
Data set [3] has as its system SKBR3 cells. As to the kind of experiment: Microinjection of SKBR3 cells with GCaMP6M confocal Ca2+ imaging. The conditions noted are these: for EC50 of fold-change in the intensity of the Ca2+ signal: SKBR3 cells transfected with TPC2 and GCaMP6M, concentration in the micropipette. The format is cell-based, human.
Data set [4] concerns the target sea urchin NAADP receptor. Nature of the data set: Competition-binding assay with [32P]-NAADP in sea urchin egg extracts. Details: species or system Strongylocentrotus purpuratus. The conditions noted are these: read-out: IC50 competition with [32P]-NAADP.
Data set [5] addresses T1, 23 kDa NAADP binding protein(s) (Homo sapiens, UniProt Q9H910).
T1 sequence (Q9H910 1-190): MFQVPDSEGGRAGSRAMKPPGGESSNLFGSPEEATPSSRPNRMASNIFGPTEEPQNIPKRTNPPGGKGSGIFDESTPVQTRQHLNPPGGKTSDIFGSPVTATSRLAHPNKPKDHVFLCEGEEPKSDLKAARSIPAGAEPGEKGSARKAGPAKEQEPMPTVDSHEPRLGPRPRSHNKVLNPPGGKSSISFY
As to conditions: Jurkat cell extracts, 23 kDa band.

Data set [6] is described as follows: Solubility in buffered water. The format is physicochemical.
Data set [7] deals with U2OS cells. The conditions noted are these: cited from earlier work.
Data set [8] deals with ascidian oocytes. As to conditions: read-out: EC50 of Ca2+ mobilization; cited from earlier work. For orientation: Calcium flux is commonly read through the fluorescence of an indicator in the cells.
The target in data set [9] is sea urchin NAADP receptor. The format is biochemical, Strongylocentrotus purpuratus. The conditions noted are these: read-out: IC50 for desensitization; data not shown.

Read-outs that look alike come from different tables or passages of the source.

Take “5-(3-(t-Boc-amino)-propyl)-NAADP [compound 3]”: the “EC50 (agonist)” value in [1] (previously synthesized and tested) is recorded as “micromolar range”.

By IC50 is commonly meant the concentration at which inhibition is half-maximal. As to “5-[3-(3-Azido-5-(azidomethyl)benzamido)propyl]-NAADP [AIOC-NAADP]”, in data set [2] (at 1 mM), the “Calcium released, % of the amount of calcium released by 10 μM NAADP” value was determined as 18%. Also, the “Release of Ca2+ from sea urchin egg homogenates” value in data set [2] (concentrations less than 100 μM) is given as “did not elicit release”. In [3], the “EC50 of fold-change in the intensity of the Ca2+ signal” value is 173 nM. The “Potency relative to 9” value in data set [3] (microinjection into cultured human cells, 9 data ref 56) is given as “approximately 10 fold”. In [4], the half-inhibitory concentration (IC50) amounted to 6000 nM.

For `NC(=O)c1ccc[n+]([C@H]2O[C@@H](COP(=O)([O-])OP(=O)(O)OC[C@H]3O[C@@H](n4cnc5c(N)ncnc54)[C@H](OP(=O)(O)O)[C@@H]3O)[C@H](O)[C@@H]2O)c1` [NADP], the “Fold higher concentrations required for similar protection compared with NAADP” value in data set [5] was found to be 40 fold.

As for `[N-]=[N+]=NCc1cc(N=[N+]=[N-])cc(C(=O)NCCCc2cncc(C(=O)O)c2)c1` [compound 4, 5-(3-(3-Azido-5-(azidomethyl)benzamido)propyl) nicotinic acid], the Solubility result was “low solubility” in [6] (buffered water at pH 4.5) and “completely soluble” in data set [6] (higher pH (pH ≥ 5)).

`C#Cc1nc2c(N)ncnc2n1C1OC(COP(=O)(O)OP(=O)(O)OC[C@H]2O[C@@H]([n+]3cc(N=[N+]=[N-])cc(C(=O)[O-])c3)[C@H](O)[C@@H]2O)C(O)C1OP(=O)(O)O` (some centres unmarked) [compound 9, 5-azido-8-ethynyl-NAADP]: the “Activity when microinjected into cultured human U2OS cells” value in data set [7] is reported as “active at low concentration”.

The EC50 is the midpoint of the concentration-response curve. As for “nicotinic acid adenine dinucleotide phosphate [NAADP]”, the EC50 in data set [8] and in data set [1] (read-out: EC50 of Ca2+ mobilization) was 10 to 50 nM each time. For the same compound, the “EC50 of fold-change in the intensity of the Ca2+ signal” value in data set [3] stood at 22 nM. The IC50 in data set [9] worked out at 0.3 nM.
